Active and inactive are the calls of the source. The rule behind the calls is not given here.
Tests used:
Rattus norvegicus [1] = test: Effective dose for half-maximal decrease in the accumulation of 5-hydroxytryptophan (5-HTP) in reserpinized rat brain striatal area by sc administration; Inactive; format: functional, organism-based
Procedure, shortened: (§1)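 Male Sprague-Dawley rats (200-300 g) got reserpine 5 mg/kg sc 18 h before. The test drug (saline) was given sc or po (po rats fasted 18 h), with NSD 1015, 30 min before decapitation. DOPA and 5-HTP in limbic, striatal and hemispheral tissue were measured by HPLC-ED. ED50 (half-maximal decrease) was taken from 4-6-dose curves, with deviation estimated graphically from SEM.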

Rattus norvegicus [2] = test: Effective dose for half-maximal decrease in the accumulation of 5-hydroxytryptophan (5-HTP) in reserpinized rat brain hemispheral area by sc administration; Inactive; format: functional, organism-based; procedure, shortened: as §1
Rattus norvegicus [3] = test: post-synaptic agonistic effects by increase in locomotor activity at the dose of 2.2 umol/kg, sc in reserpinized rat; format: functional
Rattus norvegicus [4] = test: Effective dose for half-maximal decrease in the accumulation of 5-hydroxytryptophan (5-HTP) in reserpinized rat brain limbic area by sc administration; Inactive; format: functional, organism-based; procedure, shortened: as §1
Rattus norvegicus [5] = species on record: Rattus norvegicus; test: DA agonist induced behavior was charecterised by increased locomotion, sniffing and licking.+ indicates low intensity of behavioral effect; format: functional, organism-based
Procedure, shortened: (§2)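 Male Sprague-Dawley rats (200-300 g) given reserpine 5 mg/kg sc in the neck 18 h before testing. The test compound, in 0.9% saline, was given sc in the neck (n = 4-5). Rats were placed singly in photocell motility meters right after dosing. Counts were recorded over 30 min, alongside gross behavioural observation of 5-HT and DA signs. Statistics: ANOVA with Fischer's PLSD versus reserpine controls.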

[6] = target: T1, 5-hydroxytryptamine receptor 1A (Rattus norvegicus, UniProt P19327); test: Binding affinity against 5-hydroxytryptamine 1A receptor in homogenated rat brain tissue, using by [3H]8-OH-DPAT as radioligand; format: tissue-based
T1 sequence (P19327 whole entry): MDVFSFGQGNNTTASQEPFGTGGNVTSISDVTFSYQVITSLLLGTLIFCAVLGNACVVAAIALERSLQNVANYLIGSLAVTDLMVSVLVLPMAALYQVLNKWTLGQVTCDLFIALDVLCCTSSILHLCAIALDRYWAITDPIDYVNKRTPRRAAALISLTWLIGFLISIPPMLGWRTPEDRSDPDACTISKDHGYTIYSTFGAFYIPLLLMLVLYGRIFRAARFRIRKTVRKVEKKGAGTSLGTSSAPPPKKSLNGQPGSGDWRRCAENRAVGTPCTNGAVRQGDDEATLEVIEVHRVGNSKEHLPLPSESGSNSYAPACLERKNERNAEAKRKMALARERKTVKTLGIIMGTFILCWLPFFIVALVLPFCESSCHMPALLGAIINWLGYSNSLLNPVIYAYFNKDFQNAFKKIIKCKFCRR
Procedure, shortened: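 Rat brain homogenate was washed and preincubated in 50 mM Tris (pH 8.0) containing NaCl, CaCl2 and MgCl2, plus 10 μM pargyline. Nonspecific binding was defined with 10 μM 5-HT. Six drug concentrations (10⁻⁴-10⁻⁹ M) were tested, triplicate or single run. IC50 came from a semilog plot with linear regression.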

Rattus norvegicus [7] = test: (§3) Effective dose for half-maximal decrease in the accumulation of 5-hydroxytryptophan (5-HTP) in reserpinized rat brain hemispheral area by sc administration; format: functional; procedure, shortened: as §1
Rattus norvegicus [8] = test: post-synaptic agonistic effects by increase in locomotor activity at the dose of 0.2 umol/kg, sc in reserpinized rat (p<0.005); format: functional; procedure, shortened: as §2
Rattus norvegicus [9] = test: Effective dose for half-maximal decrease in the accumulation of 5-hydroxytryptophan (5-HTP) in reserpinized rat brain hemispheral area by po administration; format: functional; procedure, shortened: as §1
Rattus norvegicus [10] = test: Effective dose for half-maximal decrease in the accumulation of DOPA in reserpinized rat brain limbic area by po administration; Partial response at the highest dose tested; format: functional, organism-based; procedure, shortened: as §1
Rattus norvegicus [11] = test: Effective dose for half-maximal decrease in the accumulation of 5-hydroxytryptophan (5-HTP) in reserpinized rat brain limbic area by sc administration; format: functional; procedure, shortened: as §1
Rattus norvegicus [12] = test: Effective dose for half-maximal decrease in the accumulation of 5-hydroxytryptophan (5-HTP) in reserpinized rat brain limbic area by po administration; format: functional; procedure, shortened: as §1
Rattus norvegicus [13] = test: (§4) Effective dose for half-maximal decrease in the accumulation of DOPA in reserpinized rat brain hemispheral area by sc administration; Inactive; format: functional, organism-based; procedure, shortened: as §1
Rattus norvegicus [14] = test: Effective dose for half-maximal decrease in the accumulation of DOPA in reserpinized rat brain striatal area by sc administration; Inactive; format: functional, organism-based; procedure, shortened: as §1
Rattus norvegicus [15] = test: Effective dose for half-maximal decrease in the accumulation of 5-hydroxytryptophan (5-HTP) in reserpinized rat brain striatal area by po administration; format: functional; procedure, shortened: as §1
Rattus norvegicus [16] = test: Effective dose for half-maximal decrease in the accumulation of DOPA in reserpinized rat brain striatal area by po administration; Partial response at the highest dose tested; format: functional, organism-based; procedure, shortened: as §1
Rattus norvegicus [17] = test: (§5) Effective dose for half-maximal decrease in the accumulation of 5-hydroxytryptophan (5-HTP) in reserpinized rat brain striatal area by sc administration; format: functional; procedure, shortened: as §1
[18] = Half-lives were estimated from the elimination phase of the blood conc-time curve after oral administration; format: ADME, organism-based; conditions: rat, whole blood
Procedure, shortened: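 Male Sprague-Dawley rats (300 g) with arterial catheters were dosed 24 h after surgery. Doses: 40 μmol/kg po by gavage and 5 μmol/kg iv, or 20 po and 1 iv. Po rats were fasted 18 h. Blood was sampled from 5 min to 12 h and measured by GC-MS after extraction at pH 11 against an internal standard, samples in duplicate. AUC po/iv came from n = 4 per route. Half-life was read graphically from the oral elimination phase.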

Rattus norvegicus [19] = test: Effective dose for half-maximal decrease in the accumulation of DOPA in reserpinized rat brain limbic area by sc administration; Inactive; format: functional, organism-based; procedure, shortened: as §1
[20] = target: T2, Dopamine receptor (Rattus norvegicus) (UniProt P25115+P19020+P30729+P18901+P61169); test: Effective dose for half-maximal decrease in the accumulation of DOPA in reserpinized rat brain limbic area by sc administration; format: functional, organism-based; procedure, shortened: as §1
Rattus norvegicus [21] = test: post-synaptic agonistic effects by increase in locomotor activity at the dose of 12.5 umol/kg, sc in reserpinized rat (p<0.005); format: functional; procedure, shortened: as §2
D(2) dopamine receptor [22] = target: T3, D(2) dopamine receptor (Rattus norvegicus, UniProt P61169); test: Binding affinity against dopamine receptor D2 in rat brain tissue using [3H]spiperone; format: tissue-based
Procedure, shortened: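 Rat striatal membranes were prepared in 50 mM potassium phosphate (pH 7.4). They were incubated with 0.5 nM [3H]spiperone (3 mg original tissue) for 10 min at 37 °C. Specific binding was defined with 10 μM 6,7-ADTN. Six drug concentrations (10⁻⁴-10⁻⁹ M) were tested, in triplicate or in a single experiment.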

[23] = target: T2, Dopamine receptor (Rattus norvegicus); test: as §4; format: functional, organism-based; procedure, shortened: as §1
D(2) dopamine receptor [24] = target: T3, D(2) dopamine receptor; test: Binding affinity against dopamine receptor D2 in homogenated rat brain tissue, using by ([3H]N00437) as radioligand; format: tissue-based
Procedure, shortened: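 Striata from male Wistar rats were washed in Tris (pH 7.5) containing EDTA, KCl and CaCl2. Tissue (1.25 mg original) was incubated with 0.2 nM [3H]-N-0437 (final) for 90 min at 25 °C, then filtered and counted by scintillation. Nonspecific binding was defined with 1 μM 6,7-ADTN. IC50 was read from a hand-fitted sigmoid curve, in triplicate.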

[25] = target: T2, Dopamine receptor (Rattus norvegicus); test: Effective dose for half-maximal decrease in the accumulation of DOPA in reserpinized rat brain striatal area by sc administration; format: functional, organism-based; procedure, shortened: as §1
Rattus norvegicus [26] = test: post-synaptic agonistic effects by increase in locomotor activity at the dose of 50 umol/kg, sc in reserpinized rat (p<0.005); format: functional
[27] = as §3; format: functional; procedure, shortened: as §1
[28] = target: T2, Dopamine receptor (Rattus norvegicus); test: Effective dose for half-maximal decrease in the accumulation of DOPA in reserpinized rat brain hemispheral area by sc administration; partial response at the highest dose tested; format: functional, organism-based; procedure, shortened: as §1
Rattus norvegicus [29] = test: Effective dose for half-maximal decrease in the accumulation of 5-hydroxytryptophan (5-HTP) in reserpinized rat brain limbic area by sc administration; partial response at the highest dose tested; format: functional, organism-based; procedure, shortened: as §1
[30] = as §5; format: functional; procedure, shortened: as §1
[31] = target: T2, Dopamine receptor (Rattus norvegicus); test: Effective dose for half-maximal decrease in the accumulation of DOPA in reserpinized rat brain striatal area by sc administration; partial response at the highest dose tested; format: functional, organism-based; procedure, shortened: as §1
[32] = target: T2, Dopamine receptor (Rattus norvegicus); test: Effective dose for half-maximal decrease in the accumulation of DOPA in reserpinized rat brain limbic area by sc administration; partial response at the highest dose tested; format: functional, organism-based; procedure, shortened: as §1
Rattus norvegicus [33] = test: Effective dose for half-maximal decrease in the accumulation of 5-hydroxytryptophan (5-HTP) in reserpinized rat brain striatal area by sc administration; partial response at the highest dose tested; format: functional, organism-based; procedure, shortened: as §1

T3 sequence (P61169 whole entry): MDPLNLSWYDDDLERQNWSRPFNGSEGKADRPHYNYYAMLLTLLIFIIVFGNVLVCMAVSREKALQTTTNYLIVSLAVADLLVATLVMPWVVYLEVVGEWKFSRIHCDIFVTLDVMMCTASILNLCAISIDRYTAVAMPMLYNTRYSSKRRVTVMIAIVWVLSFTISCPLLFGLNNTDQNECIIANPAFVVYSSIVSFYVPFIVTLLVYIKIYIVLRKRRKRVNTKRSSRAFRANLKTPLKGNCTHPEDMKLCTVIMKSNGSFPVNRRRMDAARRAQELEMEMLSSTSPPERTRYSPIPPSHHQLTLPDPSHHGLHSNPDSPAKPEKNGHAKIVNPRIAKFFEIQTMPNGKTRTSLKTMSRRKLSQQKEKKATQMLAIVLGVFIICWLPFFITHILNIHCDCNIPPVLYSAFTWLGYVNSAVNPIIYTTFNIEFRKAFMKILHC

With `CCCN(CCC)[C@@H]1CCc2ccc(O)cc2C1` the ED50 (Rattus norvegicus [1]) was “inactive”, the ED50 (Rattus norvegicus [2]) was “inactive” and the Counts/30 (Rattus norvegicus [3]) was 100 counts/30 min. For the same compound, the ED50 (Rattus norvegicus [4]) was “inactive”, the Behavioral observation (Rattus norvegicus [5]) was “Partially active” and the Ki [6] was 3.26 µM.
In the case of `CCCN(CCC)C1CCc2cccc(O)c2C1` (stereo unspecified) [8-OH-DPAT], the ED50 (Rattus norvegicus [7]) is reported as 0.07 µmol/kg, the Counts/30 (Rattus norvegicus [8]) is reported as 66 counts/30 min and the ED50 (Rattus norvegicus [9]) is reported as 7.6 µmol/kg. For the same compound, the ED50 (Rattus norvegicus [10]) was “Weak activity”, the ED50 (Rattus norvegicus [11]) was 0.05 µmol/kg and the ED50 (Rattus norvegicus [12]) was 3 µmol/kg. For the same compound, the ED50 (Rattus norvegicus [13]) was “inactive”, the ED50 (Rattus norvegicus [14]) was “inactive” and the ED50 (Rattus norvegicus [15]) was 7.9 µmol/kg. For the same compound, the ED50 (Rattus norvegicus [16]) was “Weak activity”, the ED50 (Rattus norvegicus [17]) was 0.04 µmol/kg and the half-life [18] was 1.2 h. For the same compound, the ED50 (Rattus norvegicus [19]) was “inactive”.
With `CCCN(CCC)C1CCc2cc(OS(=O)(=O)C(F)(F)F)ccc2C1` (stereo unspecified) the ED50 (Rattus norvegicus [1]) was “inactive”, the ED50 [20] was 2 µmol/kg and the ED50 (Rattus norvegicus [2]) was “inactive”. The Counts/30 (Rattus norvegicus [21]) was 80 min, the Ki (D(2) dopamine receptor [22]) was 1.57 µM and the ED50 (Rattus norvegicus [4]) was “inactive”. For the same compound, the Behavioral syndrome (Rattus norvegicus [5]) was “Partially active”, the ED50 [23] was “inactive” and the Ki [6] was 16 µM. It also gave a Ki (D(2) dopamine receptor [24]) of 0.099 µM and an ED50 [25] of 1.3 µmol/kg.
In the case of `CCCN(CCC)C1CCc2ccc(OS(=O)(=O)C(F)(F)F)cc2C1` (stereo unspecified), the ED50 [20] is reported as 1.6 µmol/kg, the Counts/30 (Rattus norvegicus [26]) is reported as 170 min and the ED50 [27] is reported as 27 µmol/kg. The Ki (D(2) dopamine receptor [22]) was 1.3 µM, the ED50 [28] was “Weak activity” and the Ki [6] was 0.36 µM. For the same compound, the ED50 (Rattus norvegicus [29]) was “Weak activity”, the ED50 [30] was 34 µmol/kg and the Ki (D(2) dopamine receptor [24]) was 0.15 µM. It also gave an ED50 [25] of 0.4 µmol/kg.
With `CCCN(CCC)C1CCc2ccc(OC)cc2C1` (stereo unspecified) the ED50 (Rattus norvegicus [2]) was “inactive”, the ED50 [31] was “Weak activity” and the ED50 [23] was “inactive”. For the same compound, the ED50 [32] was “Weak activity”, the ED50 (Rattus norvegicus [29]) was “Weak activity” and the ED50 (Rattus norvegicus [33]) was “Weak activity”.

— ChEMBL document CHEMBL1126882, “Orally active central dopamine and serotonin receptor ligands: 5-, 6-, 7-, and 8-[[trifluoromethyl)sulfonyl]oxy]-2-(di-n-propylamino)tetralins and the formation of active metabolites in vivo” (J Med Chem, 1993)
